Screening results (PubChem BioAssay)
In the library only some 1.9% were active in any assay of this set; here they are far more common.
M4 antag: human M4 muscarinic receptor antagonists, primary screen, CHO cells, Fluo-8 calcium fluorescence. Muscarinic acetylcholine receptor M4 (Homo sapiens), P08173. CHO-hM4 cells, ACh EC80. inhibition, % at 3 µM. 0.73% of 360,000 active. AID 624125, 2012;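 active means inhibition above its plate's cutoff, the mean inhibition of sample wells plus 3 SD, cut at about 27% in these data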;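 further: 0% = acetylcholine EC80 with DMSO and 100% = DMSO without agonist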
CHRM5 PAM: human M5 muscarinic receptor positive allosteric modulators, primary screen, CHO-K1 cells, Fluo-8 calcium fluorescence | Muscarinic acetylcholine receptor M5 (Homo sapiens), P08912 | CHO-K1 hM5, ACh EC20 PAM; 0% = ACh EC20, 100% = ACh EC100 | activation, % at 3 µM | 0.3% of 360,000 active | AID 624038, 2012;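 active means activation above the run cutoff, the mean activation of all test compounds plus 3 SD, cut at about 18% in these data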
Target sequence (P08912 whole entry, looked up): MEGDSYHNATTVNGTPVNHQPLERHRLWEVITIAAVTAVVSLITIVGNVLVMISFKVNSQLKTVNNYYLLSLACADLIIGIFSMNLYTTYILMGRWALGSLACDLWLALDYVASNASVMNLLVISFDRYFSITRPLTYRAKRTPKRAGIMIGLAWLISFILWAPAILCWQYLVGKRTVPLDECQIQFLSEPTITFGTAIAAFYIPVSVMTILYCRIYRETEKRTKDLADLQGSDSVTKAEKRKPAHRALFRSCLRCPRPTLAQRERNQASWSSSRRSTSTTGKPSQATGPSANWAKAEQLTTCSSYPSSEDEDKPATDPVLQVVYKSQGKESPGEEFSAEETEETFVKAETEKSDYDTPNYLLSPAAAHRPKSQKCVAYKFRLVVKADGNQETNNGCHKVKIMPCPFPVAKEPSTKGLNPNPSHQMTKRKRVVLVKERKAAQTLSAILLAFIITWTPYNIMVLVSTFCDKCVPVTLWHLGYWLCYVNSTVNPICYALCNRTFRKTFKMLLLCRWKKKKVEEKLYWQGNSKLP
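system = human M5 receptor in CHO-K1 cells | reagent = EC20 acetylcholine as agonist stimulus | compound dosing = single-point, 3 µM nominal | incubation = Fluo-8 loading 80 min at 37 °C plus 30 min room temperature | detection = Fluo-8 calcium dye fluorescence, kinetic read | benchmarks = low control EC20 acetylcholine (0%), high control EC100 acetylcholine (100%)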
M4 PAM: human M4 muscarinic receptor positive allosteric modulators, primary screen, CHO-K1 cells, Fluo-8 calcium fluorescence; activation, % at 3 µM; 0.4% of 360,000 active; CHO-K1 hM4/Gqi5, ACh EC20; 0% = ACh EC20, 100% = maximal ACh; Muscarinic acetylcholine receptor M4 (Homo sapiens), P08173;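 active means activation above its plate's cutoff, the mean activation of sample wells plus 3 SD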
M4 ag: human M4 muscarinic receptor agonists, primary screen, CHO-K1 cells, Fluo-8 calcium fluorescence; Muscarinic acetylcholine receptor M4 (Homo sapiens), P08173; AID 624127, 2012; 0.14% of 360,000 active; CHO-K1 hM4/Gqi5; vehicle 0%, full acetylcholine response 100%; activation, % at 3 µM;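 active means activation above the run mean over all test wells plus 3 SD, cut at about 32% in these data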;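 further: peak over basal fluorescence ratio per well then scaled between controls; 0% = DMSO wells and 100% = acetylcholine at EC100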
M5 antag: human M5 muscarinic receptor antagonists, primary screen, CHO cells, Fluo-8 calcium fluorescence. inhibition, % at 3 µM. Muscarinic acetylcholine receptor M5 (Homo sapiens), P08912. CHO-hM5 cells, ACh EC80. 0.59% of 360,000 active. AID 624040, 2012;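 active means inhibition above a per-plate cutoff, the mean of that plate's test compounds plus 3 SD, cut at about 27% in these data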;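 further: 0% = acetylcholine EC80 with DMSO and 100% = DMSO without agonist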
CHRM5 agonist: human M5 muscarinic receptor agonists, primary screen, CHO-K1 cells, Fluo-8 calcium fluorescence; Muscarinic acetylcholine receptor M5 (Homo sapiens), P08912; CHO-K1 hM5 cells; 0% DMSO wells, 100% maximal acetylcholine response; activation, % at 3 µM; 0.19% of 360,000 active; AID 624037, 2012;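 active means activation above the run's mean over test compounds plus 3 SD, cut at about 23% in these data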;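 further: signal is peak over basal fluorescence ratio across the kinetic read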
* hit, by the source's call; ! = repeats disagree.

Results for S=P(N1CCOCC1)(N1CC1)N1CC1 ?
M4 antag: -15.2; CHRM5 PAM: -4.7; M4 PAM: 8.1; M4 ag: 0.4; M5 antag: 6.4; CHRM5 agonist: 1.8

How did c1ccc(C2(N3CCCCC3)CCCCC2)cc1 do in these assays?
M4 antag: -3.8; CHRM5 PAM: -16.1; M4 PAM: -9.6; M4 ag: 1.1; M5 antag: 4.6; CHRM5 agonist: -6.4

How did N#CC(CCN1CCOCC1)(c1ccccc1)c1ccccc1 do in these assays?
M4 antag: 13.6; CHRM5 PAM: -15.5; M4 PAM: -7.2; M4 ag: 0.7; M5 antag: 27.5*; CHRM5 agonist: -11.7

How did O=C1NC(=O)C2(C(=O)N1)C(c1ccc(F)cc1)NC(=S)NC2c1ccc(F)cc1 (centres undefined) do in these assays?
M4 antag: -3.8; CHRM5 PAM: -6.0; M4 PAM: 12.7; M4 ag: 0.6; M5 antag: -3.8; CHRM5 agonist: 1.9

How did COc1cc(/C=C(/C)[N+](=O)[O-])ccc1OCc1ccccc1Cl do in these assays?
M4 antag: 29.2*; CHRM5 PAM: 1.8; M4 PAM: -10.7; M4 ag: 0.8; M5 antag: 27.1*; CHRM5 agonist: -1.5

Results for ClC1C(Cl)C(Cl)C(Cl)C(Cl)C1Cl (centres undefined) ?
M4 antag: -10.1; CHRM5 PAM: -21.1; M4 PAM: 3.5; M4 ag: 5.1; M5 antag: 35.0*!; CHRM5 agonist: 83.6*!

Results for Cc1ccc(N2C(=O)/C(=C/c3ccc(CN(CCC#N)S(C)(=O)=O)o3)C(=O)NC2=S)cc1 ?
M4 antag: 1.1; CHRM5 PAM: 2.0; M4 PAM: 13.1; M4 ag: 0.8; M5 antag: 6.0; CHRM5 agonist: 3.0

What do the screens show for `COC(=O)C1C2CC[C@@H](CC1OC(=O)c1ccccc1)N2` (some centres undefined)?
M4 antag: -29.1; CHRM5 PAM: -0.9; M4 PAM: 9.4; M4 ag: 1.0; M5 antag: -5.4; CHRM5 agonist: -1.7

Results for COc1ccccc1N1C(=O)NC(=O)C(CCc2ccncc2)(CCc2ccncc2)C1=O ?
M4 antag: -15.2; CHRM5 PAM: 27.6*; M4 PAM: 10.9; M4 ag: -0.1; M5 antag: 4.4; CHRM5 agonist: 2.6

How did CCOC(=O)[C@]12Cc3cc(C)ccc3[C@H]1N(Cc1ccccc1)C(=O)c1ccccc12 do in these assays?
M4 antag: 3.9; CHRM5 PAM: -24.5; M4 PAM: -4.2; M4 ag: 5.3; M5 antag: 18.3; CHRM5 agonist: -7.7

What do the screens show for `COc1ccccc1C=C1C(=O)NC(=S)NC1=O`?
M4 antag: 3.5; CHRM5 PAM: 8.9; M4 PAM: 15.1; M4 ag: 1.5; M5 antag: 1.2; CHRM5 agonist: 3.8

What do the screens show for `CCOC(=O)[C@]12Cc3cc(C)ccc3[C@H]1N(C(C)C)C(=O)c1ccccc12`?
M4 antag: -8.5; CHRM5 PAM: 22.0*; M4 PAM: 20.3; M4 ag: -2.0; M5 antag: -11.5; CHRM5 agonist: -2.5

How did Nc1cccc(SC2CC(=O)N(c3ccc(Cl)cc3C(=O)c3ccccc3)C2=O)c1 (centres undefined) do in these assays?
M4 antag: -8.7; CHRM5 PAM: -5.9; M4 PAM: -0.3; M4 ag: 1.5; M5 antag: 27.3*; CHRM5 agonist: -1.5

What do the screens show for `COc1ccc2ccccc2c1CNCCc1ccccc1`?
M4 antag: 5.1; CHRM5 PAM: 18.2*; M4 PAM: -3.5; M4 ag: 5.2; M5 antag: -3.5; CHRM5 agonist: -4.3

What do the screens show for `CCN1CCN(c2cc(=O)n3ccccc3n2)CC1`?
M4 antag: -14.7; CHRM5 PAM: -2.6; M4 PAM: 4.2; M4 ag: 1.6; M5 antag: 4.5; CHRM5 agonist: -1.3

Results for CN1C2CCC1CC(OC(=O)c1cccc(O)c1)C2 (centres undefined) ?
M4 antag: 7.3; CHRM5 PAM: -22.7; M4 PAM: -9.8; M4 ag: 0.2; M5 antag: 20.3; CHRM5 agonist: -6.0

Results for CC1=C[C@@H]2c3cccc4[nH]cc(c34)C[C@H]2N(C)C1 ?
M4 antag: 56.9*; CHRM5 PAM: -14.3; M4 PAM: -15.9; M4 ag: 2.3; M5 antag: 1.8; CHRM5 agonist: -7.2

What do the screens show for `COc1ccc(OC)c([C@@H](O)[C@H](C)NC(C)(C)C)c1`?
M4 antag: 50.5*; CHRM5 PAM: -18.6; M4 PAM: -15.4; M4 ag: 0.5; M5 antag: 24.1; CHRM5 agonist: -1.0

Results for CC1CC(OC(=O)c2ccccc2)CC(C)N1C (centres undefined) ?
M4 antag: 30.4*; CHRM5 PAM: -16.9; M4 PAM: -17.4; M4 ag: 0.0; M5 antag: 16.0; CHRM5 agonist: -7.4

How did CCCCCCn1c(O)c(C=Nc2c(C)n(C)n(-c3ccccc3)c2=O)c(=O)[nH]c1=O do in these assays?
M4 antag: -7.7; CHRM5 PAM: 25.0*; M4 PAM: 12.4; M4 ag: -1.1; M5 antag: 18.9; CHRM5 agonist: -4.5

How did Cc1c(N=Cc2c(O)n(CCc3ccccc3)c(=O)[nH]c2=O)c(=O)n(-c2ccccc2)n1C do in these assays?
M4 antag: -3.4; CHRM5 PAM: -4.9; M4 PAM: -6.8; M4 ag: 2.1; M5 antag: 3.7; CHRM5 agonist: -5.5

How did CCOC(=O)[C@]12Cc3cc(C)ccc3[C@H]1N(C1CCCCC1)C(=O)c1cc(OC)ccc12 do in these assays?
M4 antag: 64.6*; CHRM5 PAM: 8.3; M4 PAM: -2.3; M4 ag: 0.6; M5 antag: 17.6; CHRM5 agonist: 50.1*

How did CN1C[C@H](CO)C=C2c3cccc4[nH]cc(c34)C[C@H]21 do in these assays?
M4 antag: -11.6; CHRM5 PAM: 2.6; M4 PAM: 7.1; M4 ag: 2.3; M5 antag: 4.2; CHRM5 agonist: 1.1

How did CC(=O)O[C@H]1CC[C@@]2(C)[C@H](C1)C(=O)C[C@H]1[C@@H]3CC[C@@H]4[C@@H](CN5C[C@@H](C)CC[C@H]5[C@@]4(C)O)[C@@H]3C[C@@H]12 do in these assays?
M4 antag: 65.1*; CHRM5 PAM: -6.0; M4 PAM: -15.1; M4 ag: -0.1; M5 antag: 10.4; CHRM5 agonist: -7.2
